Experimental data as given in ChEMBL document CHEMBL2321691 (J Med Chem, 2013).
pIC50: −log10 of the molar value. Calls of active or inactive are those of the source. The rule behind the calls is not given here.

Assays:
[1] = tested on: HT-29; assay: Cytotoxicity against human HT-29 cells assessed as growth inhibition after 72 hrs by XTT assay; assay type: functional, cell-based; conditions: HT-29, 72 h
Procedure, shortened: (§1)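 Cells seeded at 1.5 x 10^3 per well (A549, HeLa, HT-29) or 3 x 10^3 (HL-60) in medium with 10% heat-inactivated FBS. Compound tested from 10-5 to 10-13 M for 72 h at 37 °C, then XTT readout. […] Triplicate wells, three experiments; mean ± S.D.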

[2] = tested on: HeLa; assay: Induction of apoptosis in human HeLa cells assessed as accumulation at sub-G0/G1 phase at 50 nM after 72 hrs by […] analysis; assay type: functional, cell-based
[3] = tested on: HeLa; assay: Induction of apoptosis in human HeLa cells assessed as processing of procaspase-3 into the p19/p17 active form at 50 nM by Western blotting analysis; assay type: functional, cell-based
Procedure, shortened: (§2)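 HeLa cells given 50 nM compound for several times; untreated controls run in parallel. About 5 x 10^6 cells lysed and run on reducing SDS gels (12% for caspase-3, 8% for PARP), then blotted to nitrocellulose. Probed overnight with anti-active caspase-3 (p19/p17) or C2.10 anti-PARP (116 kDa and p85), each 1:1000. β-actin loading control; ECL detection. Three experiments.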

[4] = tested on: HeLa; assay: Induction of apoptosis in human HeLa cells assessed as accumulation of DNA at sub-G0/G1 phase incubated for 24 hrs by propidium iodide staining-based FACS flow cytometric analysis relative to control; assay type: functional; conditions: in the assay text read “72 hrs” for “24 hrs”
Procedure, shortened: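 Apoptosis counted as percentage of HeLa cells in the sub-G0/G1 peak. Cells fixed in 70% ethanol, stained 1 h with RNAse A (1 mg/mL) and propidium iodide (20 µg/mL), then read by flow cytometry. Time-course used 5-100 nM for 18-72 h.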

[5] = tested on: HeLa; assay: Inhibition of microtubule system in human HeLa cells at 10 nM after 18 hrs by confocal microscopic analysis; assay type: cell-based
Procedure, shortened: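 HeLa cells grown on poly-L-lysine coverslips and treated 18 h at 10^-8 M. Washed in HPEM (pH 6.6), fixed 15 min in 4% paraformaldehyde, permeabilized with 0.5% Triton X-100. Stained with anti-α-tubulin (1:150, 1 h), then CY3 anti-mouse IgG (1:100, 1 h, 4 °C). Imaged by confocal microscopy; representative of at least three experiments.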

[6] = tested on: HeLa; assay: Cell cycle arrest in human HeLa cells assessed as accumulation at G2/M phase at 10^-8 M incubated for 18 hrs by propidium iodide staining-based FACS flow cytometric analysis relative to control; assay type: functional
Procedure, shortened: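 HeLa cells treated 18 h at 10^-8 M, with untreated controls run in parallel. 2-4 x 10^5 cells fixed overnight in 70% ethanol at 4 °C, washed in PBS, then incubated 1 h at room temperature with 1 mg/mL RNAse A and 20 µg/mL propidium iodide. DNA content read by FACSCalibur flow cytometry; percentage of cells in G2/M. Representative of three experiments.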

[7] = tested on: HeLa; assay: Cytotoxicity against human HeLa cells assessed as growth inhibition after 72 hrs by XTT assay
[8] = tested on: A549; assay: Cytotoxicity against human A549 cells assessed as growth inhibition after 72 hrs by XTT assay; assay type: functional, cell-based; conditions: A549, 72 h; procedure, shortened: as §1
[9] = organism: Bos taurus; assay: Inhibition of bovine brain tubulin polymerization at 20 uM after 30 mins by spectrophotometry
Procedure, shortened: (§3)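 Bovine brain tubulin at 1.5 mg/mL, pH 6.7, in 0.1 M MES, 1 mM EGTA, 1 mM MgCl2, 1 mM β-ME, 1.5 mM GTP with ligand. Incubated 20 °C for 30 min, then on ice 10 min. Assembly read as the A450 rise on a shift from 4 to 38 °C; inhibition is plateau minus baseline against ligand-free control. IC50 from monoexponential fits.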

[10] = tested on: HeLa; assay: Induction of apoptosis in human HeLa cells assessed as PARP cleavage at 50 nM by Western blotting analysis; assay type: functional, cell-based; procedure, shortened: as §2
[11] = tested on: HeLa; assay: Induction of apoptosis in human HeLa cells at 50 nM after 72 hrs by […] analysis relative to control; assay type: functional
[12] = tested on: HeLa; assay: Induction of apoptosis in human HeLa cells at 50 nM after 72 hrs by […] analysis in presence of caspase inhibitor z-VAD-fmk relative to control; assay type: functional
[13] = tested on: HL-60; assay: Cytotoxicity against human HL60 cells assessed as growth inhibition after 72 hrs by XTT assay; assay type: functional, cell-based; conditions: HL-60, 72 h; procedure, shortened: as §1
[14] = Inhibition of bovine brain tubulin polymerization after 30 mins by spectrophotometry; set-up: species or system Bos taurus; procedure, shortened: as §3

C=C(c1cc(OC)c(OC)c(OC)c1)c1ccc2c(c1)c(C#N)cn2C
pIC50 [1]: 8.41
Activity [2]: Active
Activity [3]: Active
Activity [4]: 20%
inhibition [5]: Active
Activity [6]: >83%
pIC50 [7]: 8.54
pIC50 [8]: 8.08
inhibition [9]: 93%
Activity [10]: Active
Activity [11]: 19.5%
Activity [12]: 5%
pIC50 [13]: 8.89
pIC50 [14]: 5.92
